Assay results from different studies.
Each line is one published result; the experiments were not run side by side.
Target: Tyrosine-protein kinase Blk (BLK, Homo sapiens, UniProt P51451)

Cc1nccc(COC(=O)N2C[C@@H]3[C@@H](CNC(=O)c4ccc5[nH]nnc5c4)[C@@H]3C2)n1
remaining binding (cell-free assay; competition with immobilised ligand; 1 µM): 93%

O=C(Nc1cnn(-c2csc(C(=O)NC3COC3)c2)c1)Nc1ccccc1Cl
remaining activity (enzyme activity; inhibitor; 5 µM): 79.2%

Cc1cc(NC(=O)c2cccc3cc(-c4cccc5[nH]nc(N)c45)ccc23)ccc1F
activity vs control (enzyme activity; inhibitor; 0.1 µM): 114%

COc1cc2ncnc(Nc3ccc(F)c(Cl)c3)c2cc1OCCCN1CCOCC1
remaining signal (cell-free assay; 0.5 µM): 87.7%

COc1cc2ncnc(Nc3ccc(Oc4ccccc4)cc3C)c2cc1OC
inhibition (enzyme activity; inhibitor; 1 µM): 85%

Cc1ccc(C(=O)NCc2ccsc2)cc1C#Cc1cn(C(C)C)c2ncnc(N)c12
activity vs control (enzyme activity; inhibitor; 1 µM): 4%

O=C1Nc2ccc(Cl)cc2C1=Cc1cc(Cl)c(O)c(Cl)c1
remaining signal (cell-free assay; 0.5 µM): 102%

Nc1c(C(=O)NCc2ccc(C(=O)NCCCC3CCCCC3)cc2)cnn1-c1ccccc1
remaining binding (cell-free assay; competition with immobilised ligand; 0.1 µM): 81%

CCN(CC)c1ccc(C2=NNC(=O)CC2C)cc1[N+](=O)[O-] (stereo not drawn)
remaining activity (enzyme activity; inhibitor; 10 µM): 110%

CC/C(=N\NC(=O)NCc1cccc(O)c1)c1ccc(O)c(C)c1O
inhibition (enzyme activity; inhibitor; 0.1 µM): 6%

CC(C)(C)c1nc2c(s1)c1nc(N)ncc1c1ccc(NS(=O)(=O)c3c(F)cccc3F)c(F)c12
remaining activity (enzyme activity; inhibitor; radiometric; 1 µM): 52%

Cc1cnc(NC2CCOCC2)nc1-n1cnc(C(=O)NC(CN)c2cc(F)cc(Cl)c2)c1 (stereo not drawn)
remaining activity (enzyme activity; inhibitor; radiometric; 1 µM): 112%

CC(C)CC(=O)N1CCc2nc(-c3ccc(Br)cc3)nc(N(C)Cc3ccccc3)c2C1
remaining binding (cell-free assay; competition with immobilised ligand; 0.1 µM): 84%

CN1CC(Oc2cnc(C#N)cc2-c2ccn3nc(NC(=O)C4CC4)cc3c2)C1
inhibition (enzyme activity; inhibitor; 1 µM): 28%

CCOCCn1cc(C(=O)Nc2ccc(-n3nc(-c4cccnc4)cc3C(F)(F)F)cn2)ccc1=O
remaining binding (cell-free assay; competition with immobilised ligand; 1 µM): 89%

COc1cc(Cl)c(C(=O)N[C@@H](CN[C@H]2CC[C@@H](N)CC2)Cc2ccc(C#N)cc2)cc1-c1ccc(CN[C@H](C)c2ccc(C)cc2)o1
remaining activity (enzyme activity; inhibitor; 1 µM): 80%

CCC(=O)N[C@@H]1CC[C@H](C(=O)N(C)c2ccc(-c3nc4ccccc4o3)cc2)C1
remaining binding (cell-free assay; competition with immobilised ligand; 1 µM): 100%

O=C1NC(=O)c2cc(Nc3ccc(F)cc3)c(Nc3ccc(F)cc3)cc21
remaining signal (cell-free assay; 0.5 µM): 94.3%
